# From PubChem
# Furin inh = human furin inhibitors, primary screen, biochemical, fluorescence intensity; P09958; purified furin, fluorogenic substrate cleavage; inhibition, % at 20 µM or 30 µM; 0.061% of 220,000 active; AID 463115, 2010; in the data active = inhibition above about 25%
# FXIIa inh = human FXIIa protease inhibitors, primary screen, biochemical, 1536-well; Coagulation factor XII (Homo sapiens), P00748; purified FXIIa, Boc-QGR-AMC fluorogenic substrate, 2 h; inhibition, % at 5 µM; 0.3% of 220,000 active; AID 800, 2007; in the data active = inhibition above about 40%;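 also: 0% = enzyme with no compound and 100% = blank without enzyme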
# Calb biofilm kill = clotrimazole potentiators killing C. albicans biofilm, primary screen, 4-compound mixtures; C. albicans biofilm persisters + clotrimazole, fluorescence viability; primary screen in compound mixtures of four per well; inhibition, % at 7.6 µM; 0.02% of 120,000 active; AID 1242, 2008;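 active = inhibition above 30.3% in the primary screen of four-compound pools, then above 30% when the compound was retested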;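 also: compounds exposed to preformed 24 h biofilms for 48 h; 0% = untreated biofilm control and 100% = clotrimazole plus chlorhexidine kill blank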
#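 Test system: C. albicans CAF4-2 wild-type biofilms; buffer or medium: RPMI/MOPS medium, pH 7.0; schedule: 24 h biofilm formation, then 48 h compound exposure, 37 °C; detection: Alamar Blue fluorescence; measure: percent inhibition of biofilm viability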
# Thrombin inh = human alpha-thrombin inhibitors, primary screen, counter-screen for coagulation protease inhibitor project, biochemical, 1536-well, fluorogenic AMC substrate. Boc-VPR-AMC fluorogenic substrate cleavage. AID 1046, 2008. inhibition, % at 5 µM. 0.26% of 220,000 active;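 active = inhibition at or above 40%; inactive = inhibition below 40%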;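 also: 0% = enzyme with no compound and 100% = wells without enzyme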
#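 Test system: human alpha-thrombin protein / Dosing: one concentration per compound, 5 µM, with 0.2% DMSO / Medium: pH 7.5 Tris-saline with Tween 20 / Benchmarks: no-compound enzyme wells and no-enzyme blanks / Read-out basis: percent inhibition of thrombin substrate cleavage / Timing: reaction at room temperature / Measured by: fluorescence, ex 355 nm, em 460 nm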
# KLK5 inh = human KLK5 protease inhibitors, primary screen, biochemical, 1536-well | Kallikrein-5 (Homo sapiens), Q9Y337 | recombinant hK5, fluorogenic AMC substrate cleavage | inhibition, % at 5 µM | 0.59% of 210,000 active | AID 873, 2007;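 active = inhibition of 40% or more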;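 also: 0% = enzyme controls without compound and 100% = no-enzyme blanks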
# FXIa inh = human FXIa protease inhibitors, primary screen, biochemical, 1536-well | purified FXIa, Boc-Glu-Ala-Arg-AMC fluorogenic substrate | inhibition, % at 5 µM | 0.14% of 220,000 active | AID 798, 2007;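 active = inhibition of at least 40%; inactive = inhibition below 40%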;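 also: fluorescence of freed AMC excited at 355 nm; 0% = enzyme without compound and 100% = no enzyme blank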
# The depositor's hits bear a star; · = no result shown. Sampled rows, rich in hits. Any-hit rate of the full collection: about 1.1%.
SMILES,Furin inh,FXIIa inh,Calb biofilm kill,Thrombin inh,KLK5 inh,FXIa inh
CCOC(=O)CNC(=O)c1cccnc1Oc1ccc(Cl)cc1,-17,6,14,-1,3,-5
O=C1NCC(COCc2ccco2)O1 (centres undefined),-29,17,·,103*,32,8
C/C(=N\OC(=O)NC(C)C)c1sc(-c2ccccc2)nc1C,-7,10,·,2,26,8
Cc1cc(N/N=C/c2ccccc2O)nc(N2CCOCC2)n1,1,-2,17,-5,1,-5
S=C(NCCc1ccccc1)Nc1ccc(Br)cn1,-2,30,12,21,52*,40*
COC(=O)c1ccc(C(=O)OC)c(=O)[nH]1,-13,4,3,-4,1,2
COc1ccc2cc(C3C(C#N)=C(N)OC(C)=C3C(C)=O)c(Cl)nc2c1 (centres undefined),-9,33,14,27,42*,21
CC(C)c1ccc(-n2c(-c3ccccc3)c[n+]3c2CCc2ccccc2-3)cc1,-17,16,35*,17,10,5
O=C(Nc1c(O)c2ccccc2[nH]c1=O)c1ccco1,-13,3,5,1,2,-1
COc1ccc(N2CCN(c3ccc(NC(=O)C4CCCCC4)cc3C#N)CC2)cc1,-18,7,·,-2,3,0
O=C(CSc1nc2[nH]ncc2c(=O)[nH]1)N1CCCCC1,-11,15,3,47*,36,3
O=c1c2c3c(sc2n(CCN2CCOCC2)c(=O)n1Cc1ccco1)CCCCC3,-22,13,·,2,-10,6
O=C(O)CCN1C(=O)C2C3c4ccccc4C(c4ccccc43)[C@@H]2C1=O (some centres undefined),-9,46*,29,23,30,31
CSc1ccc(NC(=O)c2cccnc2)cc1C#N,-15,9,10,-3,2,-1
O=C(NCc1ccc(F)cc1)c1cc2ccccn2n1,-29,10,·,-6,-10,1
O=C(c1cnn(C(=O)c2ccc(O)cc2)c1)c1ccccc1O,-6,18,13,12,42*,2
COc1ccc(N(Cc2cc3cccc(C)c3[nH]c2=O)C(=O)C2CCCO2)cc1 (centres undefined),4,1,5,-6,54*,9
COc1ccc(NS(=O)(=O)c2ccc(NS(=O)(=O)c3ccc(C)cc3)cc2)nn1,-18,2,·,4,65*,0
COCC(=O)Nc1ccccc1-c1ccccc1,-19,30,7,34,13,45*
CS(=O)(=O)c1ccc2nc(NC(=O)c3ccc(NS(=O)(=O)c4cccc([N+](=O)[O-])c4)cc3)sc2c1,-28,12,20,53*,3,4
CCN(CC)C(=O)Cn1cc(C(=O)C(=O)NCCCn2ccnc2)c2ccccc21,-32,8,13,95*,0,-3
O=C(CCC1CCCN(C(=O)C2(c3ccccc3)CC2)C1)N1CCN(c2ccccn2)CC1 (centres undefined),-32,9,23,96*,0,-4
CCN(C(=O)COC(=O)/C=C/c1c(C)nn(-c2ccccc2)c1C)C1CCS(=O)(=O)C1 (centres undefined),-5,26,2,14,32,43*
CCCCc1nnc(NC(=O)COc2ccc3c(C)cc(=O)oc3c2)s1,3,34,8,14,112*,14
CC(=O)N/C(=C\c1ccc(Br)s1)C(=O)O,-2,0,1,·,-4,-2
O=C(O)c1cc(-c2ccc3c(c2)OCO3)nc2ccccc12,-14,15,8,2,-6,9
Cc1cc(N/N=C/c2ccncc2)c([N+](=O)[O-])cc1[N+](=O)[O-],-5,4,29,-2,4,1
